ChEMBL document CHEMBL3400062, “Synthesis of novel C5-curcuminoid-fatty acid conjugates and mechanistic investigation of their anticancer activity” (Bioorg Med Chem Lett, 2015)
In brackets after ≈: the same amount, converted by molar mass.

Assays:
[1] = Cytotoxicity against human CCL229 cells after 3 days by MTT assay; format: functional, cell-based; details: CCL229, 72 h
Outline: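 CCL-229 colon cancer cells grown in F12K medium (2 mM L-glutamine, 1500 mg/L sodium bicarbonate), seeded at 10,000 cells/well. Compounds added at final 5–500 µg/mL. Incubation 3 days at 37°C, humidified 5% CO2. Viability read by MTT. IC50 is the concentration giving 50% viability, taken from dose-response curves. Triplicate, mean ± SEM.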

[2] = test system: COLO 205; assay: Induction of mitochondrial membrane permeabilization in human COLO205 cells at 46 ug/ml by JC1 dye based staining method (reference value: 14%); format: functional
Outline: (§1)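 COLO-205 cells, 1×10^6 per sample, exposed under the same conditions and controls as the annexin assay (camptothecin, DMSO). Then labelled with JC-1 at 200 μg/ml and scored for % cells with permeabilized mitochondrial membranes. Triplicate.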

[3] = target: Nuclear factor NF-kappa-B complex (Homo sapiens) (UniProt Q00653+P19838+Q04206); assay: Inhibition of TNFalpha-induced nuclear factor-kappa-B (unknown origin) expressed in HEK293 cells pre-incubated for 16 hrs followed by TNFalpha stimulation for 6 hrs by luciferase reporter gene assay; format: cell-based
Outline: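 NFκB reporter HEK293 cells seeded at 30,000/well in assay medium without hygromycin B and allowed to reattach overnight at 37°C, 5% CO2. Compound dilutions added for 16 h (DMSO in untreated and cell-free controls). Mouse TNFα 5 ng/mL then added for 6 h. Cells lysed with one-step luciferase reagent about 15 min at room temperature, luminescence read. Non-linear regression; triplicate, mean ± SEM.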

[4] = target: T1, DNA topoisomerase 1 (Homo sapiens) (UniProt P11387); assay: Inhibition of human DNA topoisomerase 1 using pHOT1 supercoiled DNA substrate incubated for 30 mins by ethidium bromide staining based gel electrophoresis method
T1 sequence (whole entry): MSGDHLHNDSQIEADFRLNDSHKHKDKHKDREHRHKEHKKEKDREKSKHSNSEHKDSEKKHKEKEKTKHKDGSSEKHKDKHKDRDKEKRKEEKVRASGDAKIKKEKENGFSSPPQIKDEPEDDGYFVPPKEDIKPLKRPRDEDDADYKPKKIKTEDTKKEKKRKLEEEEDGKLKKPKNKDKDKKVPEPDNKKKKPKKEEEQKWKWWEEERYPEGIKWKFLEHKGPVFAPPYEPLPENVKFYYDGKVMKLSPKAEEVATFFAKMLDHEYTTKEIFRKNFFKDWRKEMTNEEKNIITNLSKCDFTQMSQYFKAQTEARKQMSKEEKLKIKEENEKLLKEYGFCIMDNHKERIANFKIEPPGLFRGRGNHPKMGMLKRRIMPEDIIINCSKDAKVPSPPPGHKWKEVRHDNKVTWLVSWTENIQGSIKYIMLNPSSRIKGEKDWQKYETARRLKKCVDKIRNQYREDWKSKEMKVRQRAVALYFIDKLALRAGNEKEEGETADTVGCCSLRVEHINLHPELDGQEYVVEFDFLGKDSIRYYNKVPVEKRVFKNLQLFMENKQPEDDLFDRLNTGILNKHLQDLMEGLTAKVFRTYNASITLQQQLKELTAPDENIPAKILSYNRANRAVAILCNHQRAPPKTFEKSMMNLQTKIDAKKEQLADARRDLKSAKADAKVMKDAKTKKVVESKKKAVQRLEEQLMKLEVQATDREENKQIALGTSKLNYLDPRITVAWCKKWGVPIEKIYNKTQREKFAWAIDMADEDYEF
Outline: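 Human DNA topoisomerase I kit with pHOT1 supercoiled DNA substrate. Compounds dissolved in 50% DMSO and tested at 10–1,500 μg/mL. Reactions run 30 min at 37°C, stopped with 10% SDS, then proteinase K 0.05 mg/mL for 15 min at 37°C. Products resolved on 1% agarose gel at 72V, stained with ethidium bromide 1 h, destained 30 min. Triplicate.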

[5] = test system: COLO 205; assay: Induction of apoptosis in human COLO205 cells assessed as caspase-3 activation at 46 ug/ml by FLICA staining based method; format: functional
Outline: (§2)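 COLO-205 cells exposed under the annexin assay conditions (24 h; camptothecin and DMSO controls). Cells harvested and stained with fluorescent labelled inhibitors of caspases (FLICA) for active caspase 3/7, scored as % positive cells. Triplicate.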

[6] = test system: PBMC; assay: Cytotoxicity against human PBMC after 3 days by MTT assay; format: cell-based; details: 72 h
Outline: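 PBMCs from healthy volunteers cultured in IL-2-supplemented medium, seeded at 4×10^5–5×10^4 cells/well. Compounds added at final 2–100 µg/mL. Incubation 3 days at 37°C, humidified 5% CO2, then MTT read-out. IC50 is the concentration giving 50% viability, from dose-response curves. Triplicate, mean ± SEM.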

[7] = test system: COLO 205; assay: Induction of apoptosis in human COLO205 cells at 46 ug/ml after 24 hrs by propidium iodide and annexin V staining method (reference value: 14.3%); format: functional
[8] = test system: COLO 205; assay: Induction of apoptosis in human COLO205 cells assessed as caspase-3 activation at 3.5 ug/ml by FLICA staining based method; format: functional
Outline: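 COLO-205 cells treated as in the annexin assay (24 h exposure); cells harvested and stained with fluorescent labelled caspase inhibitors (FLICA) for active caspase 3/7; read as percent of cells with active caspase; triplicate runs.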

[9] = test system: COLO 205; assay: Induction of apoptosis in human COLO205 cells at 3.5 ug/ml after 24 hrs by propidium iodide and annexin V staining method (reference value: 14.3%); format: functional
[10] = test system: COLO 205; assay: Induction of mitochondrial membrane permeabilization in human COLO205 cells at 3.5 ug/ml by JC1 dye based staining method (reference value: 14%); format: functional
[11] = test system: COLO 205; assay: Induction of mitochondrial membrane permeabilization in human COLO205 cells at 7.4 ug/ml by JC1 dye based staining method (reference value: 14%); format: functional; outline: as §1
[12] = test system: COLO 205; assay: Induction of apoptosis in human COLO205 cells assessed as caspase-3 activation at 7.4 ug/ml by FLICA staining based method; format: functional; outline: as §2
[13] = test system: COLO 205; assay: Induction of apoptosis in human COLO205 cells at 7.4 ug/ml after 24 hrs by propidium iodide and annexin V staining method (reference value: 14.3%); format: functional

Sequence of Nuclear factor NF-kappa-B complex (Homo sapiens) (P19838 whole entry, looked up): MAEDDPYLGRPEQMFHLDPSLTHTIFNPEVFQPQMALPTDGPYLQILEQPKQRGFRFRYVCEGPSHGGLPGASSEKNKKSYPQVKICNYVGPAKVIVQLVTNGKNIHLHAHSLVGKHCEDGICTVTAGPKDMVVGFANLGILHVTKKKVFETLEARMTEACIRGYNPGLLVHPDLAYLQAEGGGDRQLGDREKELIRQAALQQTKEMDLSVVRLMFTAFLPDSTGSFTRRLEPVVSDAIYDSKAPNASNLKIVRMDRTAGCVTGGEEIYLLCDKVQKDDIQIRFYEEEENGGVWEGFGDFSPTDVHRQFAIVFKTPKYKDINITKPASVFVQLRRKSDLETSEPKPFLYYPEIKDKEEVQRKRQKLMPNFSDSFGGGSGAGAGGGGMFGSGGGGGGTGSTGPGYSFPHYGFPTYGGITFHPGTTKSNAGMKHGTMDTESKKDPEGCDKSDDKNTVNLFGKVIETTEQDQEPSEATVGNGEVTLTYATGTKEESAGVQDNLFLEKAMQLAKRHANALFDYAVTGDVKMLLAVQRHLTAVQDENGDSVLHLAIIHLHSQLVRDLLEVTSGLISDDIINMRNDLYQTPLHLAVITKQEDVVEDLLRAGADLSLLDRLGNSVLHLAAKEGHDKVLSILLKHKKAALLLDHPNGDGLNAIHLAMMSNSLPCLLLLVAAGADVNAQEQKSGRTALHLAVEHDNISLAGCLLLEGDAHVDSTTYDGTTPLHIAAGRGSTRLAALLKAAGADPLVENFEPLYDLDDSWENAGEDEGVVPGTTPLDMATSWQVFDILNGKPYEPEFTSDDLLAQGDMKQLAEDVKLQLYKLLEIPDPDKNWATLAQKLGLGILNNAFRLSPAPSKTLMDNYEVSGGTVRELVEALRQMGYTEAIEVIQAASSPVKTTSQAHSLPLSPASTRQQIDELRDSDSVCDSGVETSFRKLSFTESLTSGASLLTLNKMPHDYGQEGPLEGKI
Sequence of Nuclear factor NF-kappa-B complex (Homo sapiens) (Q00653 whole entry, looked up): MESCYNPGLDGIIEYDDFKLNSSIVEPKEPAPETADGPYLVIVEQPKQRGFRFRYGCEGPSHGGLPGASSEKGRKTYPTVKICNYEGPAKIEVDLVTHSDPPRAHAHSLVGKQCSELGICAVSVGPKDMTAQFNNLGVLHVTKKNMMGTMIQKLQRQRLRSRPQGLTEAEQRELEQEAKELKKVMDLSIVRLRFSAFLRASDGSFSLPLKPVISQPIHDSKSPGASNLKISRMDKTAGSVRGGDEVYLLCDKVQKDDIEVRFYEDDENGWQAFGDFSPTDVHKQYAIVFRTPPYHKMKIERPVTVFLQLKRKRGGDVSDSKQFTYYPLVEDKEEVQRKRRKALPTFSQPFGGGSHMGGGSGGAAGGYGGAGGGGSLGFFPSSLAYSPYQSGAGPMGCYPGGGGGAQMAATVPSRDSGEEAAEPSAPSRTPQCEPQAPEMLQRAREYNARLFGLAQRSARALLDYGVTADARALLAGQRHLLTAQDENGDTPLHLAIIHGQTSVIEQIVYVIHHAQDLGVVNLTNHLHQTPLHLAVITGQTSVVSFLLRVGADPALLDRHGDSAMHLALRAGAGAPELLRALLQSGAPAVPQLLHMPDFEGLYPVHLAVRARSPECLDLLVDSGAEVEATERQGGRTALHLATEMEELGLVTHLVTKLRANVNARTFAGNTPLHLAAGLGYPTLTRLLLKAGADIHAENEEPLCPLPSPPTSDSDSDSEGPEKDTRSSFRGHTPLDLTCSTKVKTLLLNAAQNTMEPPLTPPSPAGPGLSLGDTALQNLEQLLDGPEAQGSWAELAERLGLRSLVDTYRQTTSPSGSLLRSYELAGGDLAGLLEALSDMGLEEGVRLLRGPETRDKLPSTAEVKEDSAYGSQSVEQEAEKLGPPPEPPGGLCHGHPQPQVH
Sequence of Nuclear factor NF-kappa-B complex (Homo sapiens) (Q04206 whole entry, looked up): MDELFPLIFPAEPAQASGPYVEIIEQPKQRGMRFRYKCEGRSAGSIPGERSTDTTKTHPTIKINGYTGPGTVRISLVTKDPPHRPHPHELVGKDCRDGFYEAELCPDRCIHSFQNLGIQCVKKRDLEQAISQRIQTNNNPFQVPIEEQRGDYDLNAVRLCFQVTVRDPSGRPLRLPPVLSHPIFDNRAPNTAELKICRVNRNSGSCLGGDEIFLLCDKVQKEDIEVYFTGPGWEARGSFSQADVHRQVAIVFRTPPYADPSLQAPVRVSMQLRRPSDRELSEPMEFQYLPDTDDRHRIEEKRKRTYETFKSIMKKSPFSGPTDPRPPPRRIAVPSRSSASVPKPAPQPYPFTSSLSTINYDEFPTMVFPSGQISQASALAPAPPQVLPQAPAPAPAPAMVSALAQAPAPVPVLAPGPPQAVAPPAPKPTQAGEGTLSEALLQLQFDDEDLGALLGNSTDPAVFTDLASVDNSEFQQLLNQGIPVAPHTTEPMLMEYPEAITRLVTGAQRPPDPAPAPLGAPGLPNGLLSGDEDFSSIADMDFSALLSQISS

Compound | IC50 [1] [µg/mL] | IC50 [6] [µg/mL] | also measured
CCCCCCCCCC(=O)Oc1ccc(/C=C/C(=O)/C=C/c2ccc(OC(=O)CCCCCCCCC)cc2)cc1 | 180 (≈ 313 µM) |  | 
CCCCCCCCCC(=O)Oc1cccc(/C=C/C(=O)/C=C/c2cccc(OC(=O)CCCCCCCCC)c2)c1 | 22.5 (≈ 39.1 µM) | 35.9 (≈ 62.5 µM) | Activity [2]: 68%; inhibition [3]: Dose-dependent effect; MIC [4]: 50 µg/mL (≈ 87 µM); Activity [5]: 19.5%; Activity [7]: 27.5%
CCCCCCCCCCCCCCCC(=O)Oc1ccc(/C=C/C(=O)/C=C/c2ccc(OC(=O)CCCCCCCCCCCCCCC)c(OC)c2)cc1OC | 56.1 (≈ 69.8 µM) | 40.6 (≈ 50.5 µM) | MIC [4]: 100 µg/mL (≈ 125 µM)
CC[C@@]1(O)C(=O)OCc2c1cc1n(c2=O)Cc2cc3ccccc3nc2-1 [CAMPTOTHECIN] |  |  | Activity [8]: 30%; Activity [9]: 29%; Activity [10]: 48.5%
CCCCCCCCCCCCCCCC(=O)Oc1cc(/C=C2\CCC/C(=C\c3ccc(OC)c(OC(=O)CCCCCCCCCCCCCCC)c3)C2=O)ccc1OC | 130 (≈ 154 µM) |  | 
CCCCCCCCCCCCCCCC(=O)Oc1cccc(/C=C/C(=O)/C=C/c2cccc(OC(=O)CCCCCCCCCCCCCCC)c2)c1 | 113 (≈ 152 µM) |  | 
CCCCCCCCCCCCCCCC(=O)Oc1ccc(/C=C2\CCC/C(=C\c3ccc(OC(=O)CCCCCCCCCCCCCCC)c(OC)c3)C2=O)cc1OC | 139 (≈ 165 µM) |  | 
COc1cc(/C=C/C(=O)CC(=O)/C=C/c2ccc(O)c(OC)c2)ccc1O [CURCUMIN] | 26.8 (≈ 72.7 µM) | 12.3 (≈ 33.4 µM) | inhibition [3]: Dose-dependent effect; Activity [11]: 23%; Activity [12]: 23.3%; Activity [13]: 27.5%
CCCCCCCCCC(=O)Oc1cc(/C=C/C(=O)/C=C/c2ccc(OC)c(OC(=O)CCCCCCCCC)c2)ccc1OC | 66 (≈ 104 µM) |  | 
CCCCCCCCCCCCCCCC(=O)Oc1cc(/C=C/C(=O)/C=C/c2ccc(OC)c(OC(=O)CCCCCCCCCCCCCCC)c2)ccc1OC | 70.5 (≈ 87.8 µM) |  | 
CCCCCCCCCCCCCCCC(=O)Oc1cccc(/C=C2\CCC/C(=C\c3cccc(OC(=O)CCCCCCCCCCCCCCC)c3)C2=O)c1 | 29.3 (≈ 37.4 µM) | 36.3 (≈ 46.3 µM) | MIC [4]: 250 µg/mL (≈ 319 µM)
CCCCCCCCCC(=O)Oc1ccc(/C=C/C(=O)/C=C/c2ccc(OC(=O)CCCCCCCCC)c(OC)c2)cc1OC | 143 (≈ 225 µM) |  | 
